Screening data (PubChem BioAssay)
PfGluPho inh: PfG6PD enzyme inhibitors, primary screen, biochemical, fluorescence intensity, uHTS; PfGluPho enzyme, NADPH resazurin-diaphorase fluorescence; inhibition, % at 20 µM; hit rate 0.78% among 350,000; AID 504690, 2011;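 active = inhibition reaching at least a set limit at 20 µM in the primary screen, cut at about 59% in these data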;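 note: 0% = DMSO wells with substrate and 100% = DMSO wells lacking glucose-6-phosphate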
SUMO HTRF inh: inhibitors of in vitro SUMOylation cascade, primary screen, biochemical, HTRF, uHTS; SUMO-conjugating enzyme UBC9 (Homo sapiens), P63279; HTRF SUMOylation assay, SAE1/SAE2 + UBC9; inhibition, % at 35 µM; AID 2006, 2009; hit rate 0.36% among 290,000; in the data active = inhibition above about 50%, passing the limit was not always enough; inconclusive = no clear call, values can overlap the other calls
PfM18AAP inh: PfM18AAP inhibitors, malaria aminopeptidase, primary screen, biochemical, QFRET, recombinant enzyme; H-Glu-NHMec fluorogenic cleavage; AID 1822, 2009; inhibition, % at 7.35 µM; hit rate 1.2% among 290,000;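 active = inhibition above the campaign mean inhibition over all tested compounds plus 3 SD, cut at about 28% in these data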;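 note: 0% = plate median of test compound wells and 100% = 2 mM ZnCl2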
HKDC1 inhibitor: HKDC1 hexokinase inhibitors, primary screen, biochemical, fluorescence, uHTS; Q2TB90; recombinant HKDC1, G6PDH/diaphorase resazurin coupled fluorescence; inhibition, % at 20 µM; hit rate 0.16% among 340,000;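 active = inhibition above about 35% when tested at 20 µM, limit read from the data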;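 note: plate controls were DMSO wells with enzyme for no effect and DMSO wells lacking enzyme for full effect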
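Assay system: in-house recombinant HK5 (HKDC1) enzyme. Input: HKDC1 at 5 µg/mL. Medium: Tris pH 8.0 buffer with MgCl2, Tween-20, BSA, BME. Dosing: single 20 µM dose. Schedule: 90 min reaction incubation at room temperature, dark. Signal: resazurin-to-resorufin fluorescence via G6PDH and diaphorase coupling, 525/613 nm. Controls: DMSO-enzyme wells negative, buffer-substituted wells positive.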
A3G deaminase: APOBEC3G DNA deaminase inhibitors, primary screen, biochemical, fluorescence, single-stranded DNA substrate, uHTS | inhibition, % at 20 µM | hit rate 0.28% among 330,000 | recombinant A3G, ssDNA deamination FAM/TAMRA fluorescence | DNA dC->dU-editing enzyme APOBEC-3G (Homo sapiens), Q9HC16;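 active = inhibition of at least 40% at 20 µM, with no more than 30% in the related APOBEC3A deaminase screen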;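 note: plate controls were DMSO wells with A3G for no effect and wells lacking A3G enzyme for full effect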
Target sequence (Q9HC16 whole entry, looked up): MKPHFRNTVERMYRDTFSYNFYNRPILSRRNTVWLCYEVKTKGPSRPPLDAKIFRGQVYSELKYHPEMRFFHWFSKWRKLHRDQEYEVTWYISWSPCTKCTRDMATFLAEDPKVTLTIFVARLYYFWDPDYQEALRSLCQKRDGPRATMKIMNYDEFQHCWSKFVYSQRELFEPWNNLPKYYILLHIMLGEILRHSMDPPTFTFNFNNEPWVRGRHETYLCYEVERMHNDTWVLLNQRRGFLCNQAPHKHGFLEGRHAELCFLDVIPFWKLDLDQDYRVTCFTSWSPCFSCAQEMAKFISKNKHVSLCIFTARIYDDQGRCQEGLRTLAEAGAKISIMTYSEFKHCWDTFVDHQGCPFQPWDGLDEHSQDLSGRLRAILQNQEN
APOBEC3A inh: APOBEC3A ssDNA deaminase inhibitors, primary screen, selectivity assay for APOBEC3G inhibitor project, biochemical, FAM/TAMRA oligo cleavage fluorescence. DNA dC->dU-editing enzyme APOBEC-3A (Homo sapiens), P31941. recombinant A3A, FAM/TAMRA ssDNA deamination fluorescence. inhibition, % at 20 µM. hit rate 0.41% among 330,000;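 active = at least 40% inhibition at 20 µM here, with at most 30% in a related deaminase screen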;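 note: plate controls were A3A with DMSO for no effect and wells lacking A3A enzyme for full effect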
Target sequence (P31941 whole entry, looked up): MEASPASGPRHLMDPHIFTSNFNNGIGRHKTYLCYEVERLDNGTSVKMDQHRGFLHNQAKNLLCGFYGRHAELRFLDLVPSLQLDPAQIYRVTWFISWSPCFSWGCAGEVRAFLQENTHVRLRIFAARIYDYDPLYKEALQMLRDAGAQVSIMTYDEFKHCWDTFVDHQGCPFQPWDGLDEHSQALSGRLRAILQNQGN
HKDC1 act conf2: HKDC1 hexokinase activators, confirmation, biochemical, single concentration; shares compounds with HKDC1 inhibitor; recombinant HKDC1, G6PDH/diaphorase resazurin fluorescence; hits give low values; inhibition, % at 20 µM; hit rate 14% among 740;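 active = inhibition at or below a set negative limit, negative inhibition meaning the enzyme was activated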
PfG6PD confirm: PfG6PD inhibitors, hit retest, confirmation, biochemical, fluorescence intensity, single concentration | inhibition, % at 20 µM | AID 504753, 2011 | recombinant PfGluPho, NADPH-diaphorase-resazurin fluorescence | hit rate 34% among 2,400 | shares compounds with PfGluPho inh;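 active = inhibition of at least 50% at 20 µM in any single replicate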;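 note: 0% = DMSO with substrate and 100% = DMSO lacking glucose-6-phosphate substrate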
Diaph ctr 10uM: diaphorase inhibitors and chemical oxidizers, confirmation, counter-screen for P. falciparum G6PD inhibitor project, biochemical, fluorescence intensity, 10 µM NADPH; shares compounds with PfGluPho inh; diaphorase-coupled resazurin reduction, NADPH 10 uM; inhibition, % at 20 µM; hit rate 39% among 820; AID 504862, 2011;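 active = average inhibition reaching 50% or more with the compound at 20 µM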;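 note: resorufin red fluorescence formed as diaphorase reduces resazurin using NADPH; 0% = DMSO with enzyme and 100% = DMSO without enzyme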
Diaph ctr 30uM: diaphorase inhibitors and chemical oxidizers, confirmation, counter-screen for P. falciparum G6PD inhibitor project, biochemical, fluorescence intensity, 30 µM NADPH; shares compounds with PfGluPho inh; Diaphorase/resazurin coupled assay, resorufin fluorescence; inhibition, % at 20 µM; hit rate 29% among 820; AID 504863, 2011;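 active = inhibition averaging 50% or more, tested at 20 µM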;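 note: 0% = DMSO with enzyme and 100% = DMSO wells lacking diaphorase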
Starred values were filed as active, the others as inactive; ? = inconclusive; / = not tested or not shown. In the library only some 2.4% were active in any assay of this set; here they are far more common.

SMILES	PfGluPho inh	SUMO HTRF inh	PfM18AAP inh	HKDC1 inhibitor	A3G deaminase	APOBEC3A inh	HKDC1 act conf2	PfG6PD confirm	others
CCOc1ccc(Nc2cc(C)nc(N3CCOCC3)n2)cc1	-3	-6	-7	-11	-2	7	/	/
COc1cc(OC)cc(-c2c(-c3cccs3)c3cc(-c4ccc(C(N)=O)cc4)ccc3n2C)c1	6	/	/	-3	-9	-1	/	/
Cc1cc(C)nc(/N=c2/ssnc2Cl)c1	98*	9	29*	-137	3	-3	-84*	26
CN(C)c1ncc(C2=C(Cl)C(=O)C(N3CCCC3)=C(Cl)C2=O)s1	91*	/	23	35*	70	77	20	98*	Diaph ctr 10uM=35;Diaph ctr 30uM=30
COc1ccc(CN2CCNC(=O)C2CC(=O)NCc2ccc(C)s2)c(OC)c1 (stereo unspecified)	-7	-10	4	0	-4	-1	/	/
Oc1c(C=C2N=c3ccccc3=N2)sc(=S)n1-c1ccc2ccccc2c1	0	36	7	-5	-6	0	/	/
Cc1ccc(S(=O)(=O)N(C(=O)c2ccncc2)c2ccc(OC(=O)c3ccncc3)c3ccccc23)cc1	74*	-6	1	32	-4	0	16	56*	Diaph ctr 10uM=16;Diaph ctr 30uM=-10
Cc1ccc(S(=O)(=O)Nc2cccc3ncccc23)cc1	-21	-2	4	-1	-5	-4	/	/
CCOC(=O)/C(=C\c1cccnc1)C(=O)c1cc(C(C)=O)c(Nc2ccccc2)s1	66*	-9	3	42*	-2	-1	16	20
COC(=O)c1cc(C)nc2c1C(=O)C(=O)C=C2N1CCOCC1	105*	99*	6	68*	-6	3	66	101*	Diaph ctr 10uM=99*;Diaph ctr 30uM=103*
O=C(CNC(=O)c1ccc2c(c1)OCCO2)N/N=C/c1ccc(O)cc1O	-18	-1	16	-51	-7	-4	18	/
O=C1C=CC(=O)N1Cc1ccncc1	4	/	/	-2	/	/	/	/
Cc1ccccc1S(=O)(=O)c1c(C)cc(C)n(C)c1=O	-21	17	0	-3	1	1	/	/
O=C(CNC(=O)c1ccncc1)N/N=C/c1ccc(O)cc1O	-13	16	12	-41	15	-5	-25	/
O=C1C(=O)c2c(C(=O)c3ccccc3)coc2-c2ccccc21	117*	23	10	51*	-1	-5	53	107*	Diaph ctr 10uM=94*;Diaph ctr 30uM=100*
Cc1cc(C)nc(N/N=C2/CCSc3ccc(F)cc32)n1	32	8	4	-7	-7	4	/	/
CC(CNC(=O)CCc1nnc2ccc(N3CCC4(CC3)OCCO4)nn12)c1ccccc1 (stereo unspecified)	-3	/	-17	-2	-3	1	/	/
N=C1N(c2ccccc2)C(=S)C(=Nc2ccccc2)N1c1ccccc1	65*	/	/	-77	/	/	4	26
N#CC1=C2SCC(O)(c3ccccc3)N2C(=O)CC1c1ccccc1F (stereo unspecified)	11	-12	6	10	-4	-3	/	/
COC1=C(OC)C(=O)C(Sc2ccc3ccccc3c2)=CC1=O	128*	/	/	71*	/	/	71	106*	Diaph ctr 10uM=82*;Diaph ctr 30uM=38
Cc1ccc(NC2=C/C(=N\S(=O)(=O)c3cccs3)c3ccccc3C2=O)c(C)c1	102*	18	-1	40*	-1	4	30	58*	Diaph ctr 10uM=60*;Diaph ctr 30uM=57*
COc1ccc(NC(=O)CN(c2ccccc2)S(=O)(=O)c2ccccc2)c(OC)c1	3	-20	-5	0	-1	2	/	/
COc1ncnc2c1oc1nc(C(C)C)c3c(c12)CC(C)(C)OC3	62*	-6	4	53*	3	2	43	37
O=C1C=C(c2c(O)ccc3ccccc23)c2ccccc2C1=O	118*	/	/	93*	/	/	78	111*	Diaph ctr 10uM=96*;Diaph ctr 30uM=97*
O=C(CCN1C(=O)/C(=C\c2ccccc2F)SC1=S)Nc1ccc(C(=O)O)c(O)c1	/	28	5	/	-7	-3	/	/
SMILES	PfGluPho inh	SUMO HTRF inh	PfM18AAP inh	HKDC1 inhibitor	A3G deaminase	APOBEC3A inh	HKDC1 act conf2	PfG6PD confirm	others
CCCC(=O)NC1=C(Cl)C(=O)c2ccccc2C1=O	128*	/	/	60*	/	/	81	116*	Diaph ctr 10uM=99*;Diaph ctr 30uM=97*
O=C(C1=C(c2ccccc2)C(=O)c2ccccc2C1=O)c1ccccc1	116*	9	0	58*	/	/	52	79*	Diaph ctr 10uM=84*;Diaph ctr 30uM=81*
CCN(CC)CCNc1cc(C)nc2c1C(=O)C(=O)C=C2N1CCCCC1	75*	21	11	45*	-2	1	58	47
O=C(Nc1ccc2nc(-c3ccco3)c(-c3ccco3)nc2c1)NC1CC1	82*	?	29*	50*	92	101	-1	32
Cc1ccc(Cl)cc1NC1=C/C(=N\S(=O)(=O)c2cccs2)c2ccccc2C1=O	95*	49	-4	36*	-4	3	36	58*	Diaph ctr 10uM=39;Diaph ctr 30uM=41
COc1ccc(/C=N/Nc2cc(C)nc(-n3nc(C)cc3C)n2)cc1	20	-18	-1	0	-5	0	/	/
COc1ccc(NS(=O)(=O)c2ccc(NC(=O)c3ccccn3)cc2)cc1	-2	/	/	-1	-8	-5	/	/
O=C(Nc1ccc(C(=O)c2ccccc2)cc1)c1ccccc1	24	-6	-4	3	-1	3	/	/
